Measured values published in paper PMC5651997 (Chemosphere, 2017).

What was measured:
[1] = test system: D. magna; format: in vivo, Daphnia magna; conditions: neonates, 48 h, 40 μM atrazine
[2] = test system: D. magna; test: 48 h acute toxicity test, single chemicals; format: in vivo, Daphnia magna; conditions: for LC50: read-out: LC50 (μM)(95% CI)
[3] = test system: detoxification and sphingolipid homeostasis genes; test: qPCR confirmation of differential gene expression; format: in vivo, Daphnia magna; conditions: 20 or 40 μM atrazine, 96 h, at least one of the concentrations
How it was run: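 RNA stabilised and stored at −80°C; 2 μg reverse-transcribed with MMLV. SYBR Green qPCR; efficiency from a 1:1–1:1024 dilution series of pooled untreated and treated samples; triplicate 1:15-diluted samples quantified.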

[4] = test system: detoxification genes; test: RNA sequencing, differential gene expression after atrazine exposure; format: in vivo, Daphnia magna; conditions: 40 μM atrazine, 96 h
[5] = test system: Daphnia HR96; conditions: ref Karimullina et al., 2012; cited from earlier work
[6] = 48 h acute toxicity test, single chemicals; format: in vivo, Daphnia magna; conditions: Daphnia magna, in vivo, LC50 (μM)(95% CI)
[7] = neonates (<24 h old), 48 h, chemical individually, (95% CI)
[8] = neonates (<24 h old), 48 h, chemical individually

## O=S1OCC2C(CO1)C1(Cl)C(Cl)=C(Cl)C2(Cl)C1(Cl)Cl (centres unmarked) [endosulfan]
[1]
  drop of LC50 in atrazine-containing binary mixture vs chemical alone: 60%
[2]; [7]
  Hillslope: −8.310 (−10.52 to −6.098)

## CC(C)(c1ccc(O)cc1)c1ccc(O)cc1 [BPA, bisphenol A]
[2]; [7]
  Hillslope: −6.891 (−10.34 to −3.438)

## Oc1cc(Cl)ccc1Oc1ccc(Cl)cc1Cl [triclosan]
[2]; [7]
  Hillslope: −4.365 (−6.091 to −3.083)
[2]; [8]
  LC50: 1.08 µM

## CCOP(=S)(OCC)Oc1ccc([N+](=O)[O-])cc1 [parathion]
[2]; [7]
  Hillslope: −4.831 (−8.368 to −1.294)
[2]; [8]
  LC50: 0.0122 µM

## CCNc1nc(Cl)nc(NC(C)C)n1 [atrazine]
[3]
  expression of two GSTs, cyp370a9, ADH-A and two sphingomyelinases by qPCR: significantly up-regulated
[4]; glutathione metabolism pathway
  logFC, GST 1: 1.33
  logFC, aminopeptidase: 1.13
[4]; of 26,646 genes identified
  number of significantly down-regulated genes: 441
  number of significantly up-regulated genes: 675
[5]
  potency for activating Daphnia HR96: greatest potency

## CCCCCCCCCc1ccc(O)cc1 [p-nonylphenol]
[1]
  drop of LC50 in atrazine-containing binary mixture vs chemical alone: 25%
[2]; Daphnia magna, in vivo
  Hillslope: −5.895 (−8.000 to −3.790)
[6]
  LC50: 1.94 µM

## CCOP(=S)(OCC)Oc1nc(Cl)c(Cl)cc1Cl [chlorpyrifos]
[2]; [7]
  Hillslope: −2.498 (−3.795 to −1.496)
